Measured values published in PMC3495079 (Biochemistry, 2012).

How the values were obtained:
HsDcpS [1] = biological target: T1, HsDcpS (Homo sapiens, UniProt Q96C86); test: HPLC analysis of cap analog hydrolysis by recombinant DcpS; format: biochemical; settings: for Hydrolysis by DcpS (HPLC): up to 24 h; for Hydrolysis by DcpS (HPLC, Figure 3): 60 min or 24 h
T1 sequence (Q96C86 1-337): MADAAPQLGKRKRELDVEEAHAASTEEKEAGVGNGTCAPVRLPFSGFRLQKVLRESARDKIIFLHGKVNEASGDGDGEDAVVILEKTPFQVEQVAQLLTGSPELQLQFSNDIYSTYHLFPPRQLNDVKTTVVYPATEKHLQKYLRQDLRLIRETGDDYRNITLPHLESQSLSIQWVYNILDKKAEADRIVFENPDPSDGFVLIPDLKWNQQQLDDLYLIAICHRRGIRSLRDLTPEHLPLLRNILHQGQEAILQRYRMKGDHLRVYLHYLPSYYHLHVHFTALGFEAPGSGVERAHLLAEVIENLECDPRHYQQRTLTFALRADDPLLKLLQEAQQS
How it was run: (§1)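 His-tagged recombinant enzyme was expressed in E. coli and purified by Ni-NTA and gel filtration. Cap analog (15 μM) was preincubated 10 min, then DcpS was added at 0.02 or 0.2 μM. Buffers were Tris/MgAc/(NH4)2SO4 at 37 °C, or Tris/KCl/EDTA/DTT at 20 °C. Aliquots were taken at 5–60 min and 24 h and heat-stopped (97 °C, 2.5 min). Reverse-phase HPLC used a methanol/KH2PO4 gradient with A260 and fluorescence detection. Products were identified by retention time, and % substrate hydrolyzed was recorded.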

AsDcpS [2] = biological target: T2, AsDcpS (Ascaris suum, UniProt D3K0N9); test: HPLC analysis of cap analog hydrolysis by recombinant DcpS; format: biochemical, A. suum; settings: 15 μM substrate; for Hydrolysis by DcpS (HPLC): up to 24 h
T2 sequence (D3K0N9 whole entry): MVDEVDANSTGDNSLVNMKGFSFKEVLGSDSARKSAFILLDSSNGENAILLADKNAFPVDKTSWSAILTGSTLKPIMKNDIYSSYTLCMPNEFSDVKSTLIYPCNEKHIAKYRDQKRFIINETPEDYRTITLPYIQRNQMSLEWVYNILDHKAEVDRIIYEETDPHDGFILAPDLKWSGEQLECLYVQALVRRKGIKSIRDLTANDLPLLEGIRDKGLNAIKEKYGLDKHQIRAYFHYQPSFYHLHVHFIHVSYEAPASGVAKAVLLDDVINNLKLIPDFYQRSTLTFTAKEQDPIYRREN

CeDcpS [3] = biological target: T3, CeDcpS (Caenorhabditis elegans, UniProt G5EFS4); test: HPLC analysis of cap analog hydrolysis by recombinant DcpS; format: biochemical, C. elegans; settings: 15 μM substrate; for Hydrolysis by DcpS (HPLC): up to 24 h
T3 sequence (G5EFS4 1-311): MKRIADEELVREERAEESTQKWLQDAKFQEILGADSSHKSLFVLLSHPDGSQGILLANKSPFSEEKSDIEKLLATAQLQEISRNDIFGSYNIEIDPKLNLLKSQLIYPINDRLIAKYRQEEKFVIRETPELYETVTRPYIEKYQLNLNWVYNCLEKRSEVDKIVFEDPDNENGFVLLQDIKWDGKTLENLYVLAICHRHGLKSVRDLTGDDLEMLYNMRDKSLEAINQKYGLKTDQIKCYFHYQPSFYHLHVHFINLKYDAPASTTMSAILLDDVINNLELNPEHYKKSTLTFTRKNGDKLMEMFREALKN
How it was run: as §1

CeDcpS [4] = biological target: T3, CeDcpS; test: Fluorescence titration; format: binding, C. elegans; settings: for Equilibrium association constant KAS, CeDcpS: 20 °C, 50 mM Tris HCl, 200 mM KCl, 0.5 mM EDTA, 1 mM DTT, pH 7.6
How it was run: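 His-tagged CeDcpS was expressed in E. coli and purified by Ni-NTA and gel filtration. Binding was read as quenching of intrinsic Trp fluorescence using time-synchronized titration. Ligand solutions of increasing concentration (5 μM–2 mM) were added to 0.2 μM initial protein. Excitation was 280 nm and emission 340 nm, corrected for dilution and inner filter. KAS was fitted by non-linear regression and reported as a weighted average of 3–5 titrations.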

ScDcpS [5] = biological target: T4, ScDcpS (Saccharomyces cerevisiae, UniProt Q06151); test: HPLC analysis of cap analog hydrolysis by recombinant DcpS; format: biochemical, S. cerevisiae; settings: 15 μM substrate; for Hydrolysis by DcpS (HPLC): up to 24 h
T4 sequence (Q06151 whole entry): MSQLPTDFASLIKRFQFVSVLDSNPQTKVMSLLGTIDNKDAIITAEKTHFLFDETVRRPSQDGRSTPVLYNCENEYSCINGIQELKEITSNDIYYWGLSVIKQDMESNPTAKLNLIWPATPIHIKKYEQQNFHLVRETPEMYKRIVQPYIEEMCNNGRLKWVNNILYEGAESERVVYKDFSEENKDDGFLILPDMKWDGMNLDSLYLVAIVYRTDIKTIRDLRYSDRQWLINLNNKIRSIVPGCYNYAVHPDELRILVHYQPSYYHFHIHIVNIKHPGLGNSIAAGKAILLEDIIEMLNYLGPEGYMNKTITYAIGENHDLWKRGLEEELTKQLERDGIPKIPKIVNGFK
How it was run: as §1

AsDcpS [6] = biological target: T2, AsDcpS; test: Fluorescence titration; format: binding, A. suum; settings: for Equilibrium association constant KAS, AsDcpS: 20 °C, 50 mM Tris HCl, 200 mM KCl, 0.5 mM EDTA, 1 mM DTT, pH 7.6
HsDcpS [7] = biological target: T1, HsDcpS; settings: 20 °C, 50 mM Tris HCl, 200 mM KCl, 0.5 mM EDTA, 1 mM DTT, pH 7.6; cited from earlier work
[8] = tested on: recombinant C. elegans decapping scavenger; test: Competitor inhibition of CeDcpS hydrolytic activity; format: biochemical
CeDcpS [9] = biological target: T3, CeDcpS; settings: substrate of CeDcpS; cited from earlier work
ScDcpS [10] = biological target: T4, ScDcpS; settings: substrate of ScDcpS; cited from earlier work
ScDcpS [11] = biological target: T4, ScDcpS; test: Inhibition of DcpS hydrolysis of m^7GpppG, HPLC; format: biochemical, S. cerevisiae
How it was run: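 Yeast DcpS (His-tagged, E. coli-expressed, Ni-NTA plus gel filtration) used at 0.10 μM to give 50% uninhibited conversion in 10 min. Substrate m7GpppG 15 μM; test compound 0.1–50 μM; buffer 50 mM Tris HCl, 200 mM KCl, 0.5 mM EDTA, 1 mM DTT, pH 7.6; 20 °C. Stopped at 97 °C for 2.5 min, analysed by reverse-phase HPLC. IC50 from substrate-conversion plot; Ki via tight-binding competitive equation.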

AsDcpS [12] = biological target: T2, AsDcpS; test: Inhibition of DcpS hydrolysis of m^7GpppG, HPLC; format: biochemical, A. suum
HsDcpS [13] = biological target: T1, HsDcpS; test: Inhibition of DcpS hydrolysis of m^7GpppG, HPLC; format: biochemical
CeDcpS [14] = biological target: T3, CeDcpS; test: Inhibition of DcpS hydrolysis of m^7GpppG, HPLC; format: biochemical, C. elegans
How it was run: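 Recombinant His-tagged C. elegans DcpS was expressed in E. coli and purified by Ni-NTA and gel filtration. Enzyme at 0.02 μM, m7GpppG 15 μM, test compound 0.1–50 μM, in 50 mM Tris HCl, 200 mM KCl, 0.5 mM EDTA, 1 mM DTT, pH 7.6. Preincubated 10 min, reacted 10 min at 20 °C, heat-stopped, products by reverse-phase HPLC. IC50 taken from conversion versus concentration; Ki from tight-binding competitive equation.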

HsDcpS [15] = biological target: T1, HsDcpS; test: Fluorescence titration; format: binding; settings: ratio of KAS values
[16] = condition (1): 37 °C, pH 8.0, 15 μM substrate, 0.02 or 0.2 μM DcpS
[17] = condition (2): 20 °C, pH 7.6, 15 μM substrate, 0.2 μM DcpS
[18] = condition (1): 37 °C, pH 8.0, 0.02 or 0.2 μM DcpS
[19] = condition (2): 20 °C, pH 7.6, 0.2 μM DcpS
[20] = condition (2), 0.02 μM DcpS, Figure 3
[21] = after 60 min, 20 °C, pH 7.6, 0.02 μM DcpS
[22] = condition (2): 20 °C, pH 7.6, 15 μM substrate, 0.02 μM DcpS
[23] = condition (2): 20 °C, pH 7.6, 0.02 μM DcpS

Row | SMILES | Hydrolysis by DcpS (HPLC) (HsDcpS [1]; [16]) | Hydrolysis by DcpS (HPLC) (HsDcpS [1]; [17]) | Hydrolysis by DcpS (HPLC) (AsDcpS [2]; [18]) | Hydrolysis by DcpS (HPLC) (AsDcpS [2]; [19]) | Hydrolysis by DcpS (HPLC) (CeDcpS [3]; [18]) | Hydrolysis by DcpS (HPLC) (CeDcpS [3]; [19]) | Equilibrium association constant KAS, CeDcpS (CeDcpS [4]) [µM⁻¹] | Hydrolysis by DcpS (HPLC) (ScDcpS [5]; [18]) | Hydrolysis by DcpS (HPLC) (ScDcpS [5]; [19]) | Equilibrium association constant KAS, AsDcpS (AsDcpS [6]) [µM⁻¹] | Hydrolysis by DcpS (HPLC, Figure 3) (AsDcpS [2]; [23]) | Hydrolysis by DcpS (HPLC, Figure 3) (CeDcpS [3]; [23]) | also measured
1 | CN(C)c1nc2c(c(=O)[nH]1)[n+](C)cn2[C@@H]1O[C@H](COP(=O)(O)OP(=O)(O)O)[C@@H](O)[C@H]1O [m3^2,2,7GDP, 2,2,7-trimethylguanosine diphosphate] | not degraded | resistant to cleavage | not degraded | resistant to cleavage | not degraded | resistant to cleavage | 1.44 ± 0.26 | not degraded | resistant to cleavage | 0.53 ± 0.16 | – | – | –
2 | C[n+]1cn([C@@H]2O[C@H](COP(=O)(O)O)[C@@H](O)[C@H]2O)c2nc(N)[nH]c(=O)c21 [m^7GMP, 7-methylguanosine monophosphate] | – | – | – | – | – | – | 8.00 ± 0.65 | – | – | 26.35 ± 1.84 | – | – | Equilibrium association constant KAS, HsDcpS (HsDcpS [7]): 19 ± 1 µM⁻¹; Competitor concentration for 50% inhibition, fold higher than for m^7GDP [8]: about 20 fold
3 | Cn1c[n+]([C@@H]2O[C@H](COP(=O)(O)OP(=O)([O-])OP(=O)(O)OC[C@H]3O[C@@H](n4cnc5c(=O)[nH]c(N)nc54)[C@H](O)[C@@H]3O)[C@@H](O)[C@H]2O)c2nc(N)[nH]c(=O)c21 [m^7GpppG] | very fast | – | very fast | – | very fast | – | – | very fast | – | – | – | – | Extent of decapping (% of hydrolyzed substrate) (HsDcpS [1]; after 60 min, 20 °C, pH 7.6, 15 μM substrate, 0.02 μM DcpS): 95%; Cleavage efficiency by HsDcpS, fold higher than m^7GTP (HsDcpS [1]; [20]): ~ 2 fold; Time to complete conversion of the substrate to products (HsDcpS [1]; [17]): less than 3 minutes; Extent of decapping (% of hydrolyzed substrate) (AsDcpS [2]; [21]): 95%; Time to complete conversion of the substrate to products (AsDcpS [2]; [19]): less than 3 minutes; Extent of decapping (% of hydrolyzed substrate) (CeDcpS [3]; [21]): 95%; Time to complete conversion of the substrate to products (CeDcpS [3]; [19]): less than 3 minutes; Km (CeDcpS [9]): 1.17 ± 0.14 µM; Time to complete conversion of the substrate to products (ScDcpS [5]; [19]): less than 3 minutes; Km (ScDcpS [10]): 0.14 µM
4 | CN(C)c1nc2c(c(=O)[nH]1)[n+](C)cn2[C@@H]1O[C@H](COP(=O)(O)O)[C@@H](O)[C@H]1O [m3^2,2,7GMP] | – | – | – | – | – | – | 2.88 ± 0.67 | – | – | 0.28 ± 0.27 | – | – | –
5 | C[n+]1cn([C@@H]2O[C@H](COP(=O)(O)OP(=O)(O)OP(=O)(O)OC[C@H]3O[C@@H](n4c[n+](C)c5c(=O)[nH]c(N)nc54)[C@H](O)[C@@H]3O)[C@@H](O)[C@H]2O)c2nc(N)[nH]c(=O)c21 [m^7Gpppm^7G] | – | significantly slower than that of m^7GpppG | – | significantly slower than that of m^7GpppG | – | significantly slower than that of m^7GpppG | – | – | significantly slower than that of m^7GpppG | – | – | – | –
6 | Nc1nc2c(ncn2[C@@H]2O[C@H](COP(=O)(O)OP(=O)(O)OP(=O)(O)OC[C@H]3O[C@@H](n4cnc5c(=O)[nH]c(N)nc54)[C@H](O)[C@@H]3O)[C@@H](O)[C@H]2O)c(=O)[nH]1 [GpppG] | – | – | – | – | – | – | – | – | – | – | does not occur | much slower as compared to m^7GpppG | Hydrolysis by DcpS (HPLC, Figure 3) (HsDcpS [1]; [22]): does not occur
7 | Cn1c[n+]([C@@H]2O[C@H](COP(=O)([O-])OP(=O)(O)OP(=O)(O)O)[C@@H](O)[C@H]2O)c2nc(N)[nH]c(=O)c21 [m^7GTP] | – | – | – | – | – | – | – | – | – | – | efficiently hydrolyzed | efficiently hydrolyzed | Rate of degradation by HsDcpS, fold slower than by AsDcpS and CeDcpS (HsDcpS [1]; [20]): 2 fold; Hydrolysis by DcpS (HPLC, Figure 3) (HsDcpS [1]; [22]): efficiently hydrolyzed
8 | C[n+]1cn([C@@H]2O[C@H](COP(=O)(O)OP(=O)([O-])O)[C@@H](O)[C@H]2O)c2nc(N)[nH]c(=O)c21 [m^7GDP, 7-methylguanosine diphosphate] | not degraded | resistant to cleavage | not degraded | resistant to cleavage | not degraded | resistant to cleavage | – | not degraded | resistant to cleavage | – | – | – | IC50 (ScDcpS [11]): 3.95 ± 0.23 µM; Ki (ScDcpS [11]): 0.036 ± 0.002 µM; IC50 (AsDcpS [12]): 1.44 ± 0.11 µM; Kd (CeDcpS [4]): 0.0103 µM; IC50 (HsDcpS [13]): 4.17 ± 0.5 µM; Equilibrium association constant KAS, HsDcpS (HsDcpS [7]): 114 ± 8 µM⁻¹; Kd (AsDcpS [6]): 0.0054 µM; IC50 (CeDcpS [14]): 2.17 ± 0.13 µM; Ki (CeDcpS [14]): 0.156 ± 0.02 µM; Fold higher affinity of human DcpS compared to m^7GMP (HsDcpS [15]): 6 fold
9 | CN(C)c1nc2c(c(=O)[nH]1)[n+](C)cn2[C@@H]1O[C@H](COP(=O)(O)OP(=O)(O)OP(=O)(O)O)[C@@H](O)[C@H]1O [m3^2,2,7GTP] | – | – | – | – | – | – | – | – | – | – | have activity | have activity | –
